Assays:
Bacillus subtilis = experiment: Growth inhibition of Bacillus subtilis 168 at 0.2 mM measured every 10 mins over 16 hrs relative to control; format: functional; settings: subsp. subtilis str. 168, read-out: GI
Summary of the method: (§1)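 Cultures grown with compound at 0.2 mM; growth expressed as a percentage of the untreated positive control (growth without inhibitor, taken as 100%). B. subtilis (Gram-positive) and E. coli (Gram-negative) assayed in parallel.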

Escherichia coli = experiment: Growth inhibition of Escherichia coli DH5[alpha] at 0.2 mM measured every 10 mins over 16 hrs relative to control; format: functional; settings: read-out: GI; summary of the method: as §1
[1] = tested on: Bacillus subtilis subsp. subtilis str. 168; experiment: Inhibition of Bacillus subtilis 168 RNA polymerase subunit beta' CH region interaction with full length sigmaA at 15 uM by ELISA relative to control
Summary of the method: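 ELISA measuring binding of B. subtilis σA to the β'-CH region of core RNAP with compound at 15 μM. Signal expressed as a percentage of the positive control (σA–β'-CH interaction without inhibitor, set at 100%).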

| SMILES | inhibition of growth at 200 µM (Bacillus subtilis) [%] | inhibition of growth at 200 µM (Escherichia coli) [%] | inhibition [1] [%] |
| --- | --- | --- | --- |
| C=CCN1C(=O)/C(=C/c2c(OC)cc(OC)c3cc(C(=O)O)[nH]c23)SC1=S | 21 | 30 | 74 |
| COc1cc(OC)c2cc(C(=O)O)[nH]c2c1/C=C1\SC(=S)NC1=O | 0 | 26 | 36 |
| COc1cc(OC)c2c(-c3ccc(Cl)cc3)c[nH]c2c1/C=C1\SC(=S)NC1=O | 0 | 15 | 21 |
| COc1cc(OC)c2c(-c3ccc(Cl)cc3)c[nH]c2c1C=C1C(=O)NC(=S)NC1=O | 0 | 24 | 14 |
| COc1cc(OC)c2cc(C(=O)O)[nH]c2c1C=C1C(=O)NC(=O)NC1=O | 0 | 0 | 28 |
| COC(=O)c1cc2c(OC)cc(OC)c(C=C3C(=O)NC(=O)NC3=O)c2[nH]1 | 89 | 20 | 28 |
| COc1cc(OC)c2c(-c3ccccc3)c[nH]c2c1C=C1C(=O)NC(=O)NC1=O | 83 | 0 | 45 |
| COC(=O)c1cc2c(OC)cc(OC)c(/C=C3\SC(=S)NC3=O)c2[nH]1 | 45 | 28 | 3 |
| C=CCN1C(=O)/C(=C/c2c(OC)cc(OC)c3c(-c4ccccc4)c[nH]c23)SC1=S | 44 | 66 | 0 |
| COc1cc(OC)c2c(-c3ccccc3)c[nH]c2c1C=C1C(=O)NC(=S)NC1=O | 0 | 0 | 14 |
| COc1cc(OC)c2c(-c3ccc(Cl)cc3)c[nH]c2c1C=C1C(=O)NC(=O)NC1=O | 41 | 30 | 15 |
| C=CCN1C(=O)/C(=C/c2c(OC)cc(OC)c3cc(C(=O)OCc4ccccc4)[nH]c23)SC1=S | 6 | 28 | 63 |
| COc1cc(OC)c2cc(C(=O)O)[nH]c2c1C=C1C(=O)NC(=S)NC1=O | 0 | 0 | 71 |
| COC(=O)c1cc2c(OC)cc(OC)c(C=C3C(=O)NC(=S)NC3=O)c2[nH]1 | 91 | 57 | 17 |
| C=CCN1C(=O)/C(=C/c2c(OC)cc(OC)c3cc(C(=O)OC)[nH]c23)SC1=S | 22 | 79 | 46 |
| COc1cc(OC)c2c(-c3ccccc3)c[nH]c2c1/C=C1\SC(=S)NC1=O | 44 | 45 | 17 |
| C=CCN1C(=O)/C(=C/c2c(OC)cc(OC)c3c(-c4ccc(Cl)cc4)c[nH]c23)SC1=S | 8 | 14 | 34 |

— ChEMBL document CHEMBL4043208, “Small molecule inhibitors of bacterial transcription complex formation” (2017)
